High-throughput results (PubChem)
Most compounds without a hit are left out; they make up all but 1.3% or so of the library.
SDO1 yeast rescue = sdo1-depleted yeast growth rescue; S. cerevisiae sdo1-depleted JHY4D growth rescue, OD600 30 h; active compounds read high; pdr5 snq2 efflux-pump mutant strain; z-score at 10 µM; 140,000 compounds, 0.21% hits; AID 817;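 active means z-score above 3 at both the 24 hr and the 30 hr optical density reads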;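 further: z-score against mean and SD of all compound wells on the same plate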
BB579 growth dn = yeast BB579 growth reduction in restrictive medium; S. cerevisiae BB579 growth, OD615, 48 h; inhibition, % at 10 µM; 140,000 compounds, 0.51% hits; AID 804;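 active means inhibition above a set limit, 3 SD over the mean compound inhibition, cut at about 44% in these data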
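Material: Saccharomyces cerevisiae DeaD strain BB579, replicative lifespan model yeast; buffer or medium: CSMM-D restrictive synthetic medium containing dextrose (glucose); compound: 10 µM single dose, DMSO 0.25%; timing: 48 h compound exposure at 30 °C after 4 h preincubation; signal: turbidity as optical density at 615 nm; benchmarks: positive control amphotericin B 10 µg/mL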
Yeast life ext = extends the lifespan of yeast. S. cerevisiae growth with nicotinamide, OD615; deaD strain in restrictive glucose medium. inhibition of the nicotinamide effect, % at 10 µM. 130,000 compounds, 0.68% hits. AID 775;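 active means inhibition above a set limit, placed 3 SD over the median of all compounds, cut at about 26% in these data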;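 further: 0% = nicotinamide-treated wells and 100% = cells grown without nicotinamide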
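Measured by: optical density (absorbance) at 615 nm; System: modified budding yeast, DeaD strain; Medium: restrictive CSMM-D dextrose medium; Timing: 4 h preincubation then 48 h treatment at 30 °C.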
HMGR II inh = E. faecalis class II HMG-CoA reductase inhibition. inhibition, % at 10 µM. 190,000 compounds, 0.41% hits. AID 1066. purified E. faecalis HMGR, NADPH absorbance 340 nm kinetic;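 active means inhibition above a set limit, the median over all tested compounds plus 3 SD, cut at about 9.5% in these data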;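 further: enzyme runs in reverse so mevalonate oxidation gives rising NADPH absorbance; 0% = complete reaction with DMSO and 100% = background rate lacking mevalonate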
* marks the source's active call; other numbers are inactive results; . = no result given.

SMILES	SDO1 yeast rescue	BB579 growth dn	Yeast life ext	HMGR II inh
CC(NC(=O)/C(=C\c1ccco1)NC(=O)c1ccccc1Br)C(=O)O (centres undefined)	.	.	.	10.4*
N=c1n(CCN2CCOCC2)c2ccccc2n1CC(=O)c1ccc(Cl)c(Cl)c1	-2.08	94.9*	-28.0	-7.4
COc1ccc(-c2cnn3c(N)c(S(=O)(=O)C(C)(C)C)cnc23)cc1	-1.29	-1.8	30.0*	-5.6
COc1ccc(N2CCN(C(=O)C3CCC(Cn4c(=S)[nH]c5ccccc5c4=O)CC3)CC2)cc1 (centres undefined)	-0.8	-41.9	-1.1	21.6*
CC1CCCCC1NC(=O)/C(C#N)=C/c1ccccc1F (centres undefined)	-1.79	-24.6	63.1*	0.9
O=C(O)c1c[nH]c(=S)n1-c1ccc(F)cc1	-0.3	-33.1	102.9*	3.3
Cc1ccc(NC(=S)NC(=O)CC2CC(C)(C)OC2=O)cc1 (centres undefined)	.	.	.	28.0*
C=CCn1c(-c2ccc(OC)cc2)csc1=Nc1c(C)n(C)n(-c2ccccc2)c1=O	-0.71	-37.8	99.9*	0.3
COc1cccc2c(=O)c3c(cnn3C)n(C)c12	2.28	73.9*	-20.1	-2.1
CCc1cccc(C)c1NC(=O)CO/N=C(\N)CC(=O)NC1CCCCC1	.	.	.	10.8*
CC(=O)N1c2ccccc2C2(O)N=C(C)SC12 (centres undefined)	0.55	62.0*	3.6	-1.3
c1ccc(-c2nnnc3ccccc23)cc1	-0.63	-13.1	-1.3	1.7
CCn1ncc(Br)c1C(=O)Nc1ccc(C(=O)OC(C)C)cc1	-1.06	-36.3	-16.6	-3.4
CCN1C(=O)C(O)(CC(=O)c2cccc(-n3cccc3)c2)c2ccccc21 (centres undefined)	.	.	.	0.2
CC(C)N(C(=S)Nc1cc(S(=O)(=O)N2CCOCC2)ccc1Cl)c1ccccc1	0.12	-10.6	39.5*	-5.5
Fc1cc(F)cc(NC(=S)Nc2ccccc2N2CCOCC2)c1	.	.	.	2.7
Cc1ccc2nc(N3C(=O)C(O)=C(C(=O)c4ccco4)C3c3cccs3)sc2c1 (centres undefined)	1.21	-31.0	61.5*	-2.1
Cc1cc(NC(=O)C2CCCN2C(=O)Nc2c(C)cccc2C)ccc1-n1cnnn1 (centres undefined)	0.05	-8.4	.	12.3*
Cn1c(=O)c2c(nc(NC3CCCCC3)n2CC(O)COc2ccccc2)n(C)c1=O (centres undefined)	-0.9	-32.8	-5.1	-4.0
Cc1cccc(Cn2nc(C)cc2NC(=O)CCCn2ccc([N+](=O)[O-])n2)c1	.	.	.	7.8
Cc1nc2cc3ccccc3cc2c(=O)[nH]1	0.55	45.4*	-16.2	-3.2
COC(=O)c1nnn(-c2ccsc2C(=O)OC)c1C(=O)OC	.	.	.	-9.4
O=C(NC1CC1)c1ccc2c(c1)C1C3CCC(C3)C1C(c1ccccc1)N2 (centres undefined)	-1.18	-13.2	18.0	-0.5
CC(=O)NNc1ncnc2c1cnn2-c1ccc(C)c(Cl)c1	.	.	.	11.5*
COc1ccc(/C=N/Nc2nc(N3CCCC3)nc(N3CCCC3)n2)cc1	1.53	-15.1	-6.6	1.4
SMILES	SDO1 yeast rescue	BB579 growth dn	Yeast life ext	HMGR II inh
CSCCC(NS(=O)(=O)/C=C/c1ccccc1)C(=O)O (centres undefined)	.	.	.	10.3*
O=C(c1ccccc1)c1nn(-c2ccc(Cl)cc2)c(=O)cc1C(F)(F)F	-1.19	-13.8	32.0*	3.2
COc1ccc(C(=O)C/C(=C\C(=O)c2ccc(C)cc2)c2ccccc2)cc1	-0.14	-23.0	33.2*	-0.1
CCN(CC)Cc1c(O)c(Cl)cc2c(C)cc(=O)oc12	.	.	.	-8.7
CCCCCSc1nc2c(c(=O)[nH]c(=O)n2C)n1C	0.46	12.7	58.2*	-7.4
CCNc1sc(C(=O)OCC)c(N)c1C#N	.	.	.	-1.2
COc1ccc(C(=O)N/N=C/C(Br)=C/c2ccccc2)cc1	0.8	-20.6	-6.5	-3.5
CC(=O)Oc1ccc2c(=O)c(N3C(=O)c4ccccc4C3=O)c(C)oc2c1	0.43	-38.7	27.8*	2.6
c1ccc(Nc2nc(-c3ccccn3)cs2)cc1	-1.65	29.3	-9.3	-2.3
CCCNS(=O)(=O)c1ccc(CCC(=O)N2CCN(c3ccc(F)cc3)CC2)cc1	0.18	-41.7	-0.1	-3.1
c1ccc(CSc2ccc(-c3cccs3)nn2)nc1	.	.	.	12.4*
CSc1ccc(/C=C(\C#N)C(=O)NC2CCCCC2C)cc1 (centres undefined)	-1.79	-59.9	8.8	6.2
CC1CCN(c2nc3c(cc2C#N)COC(C)(C)C3)CC1	.	.	.	9.7*
CCCCC(=O)NS(=O)(=O)c1ccc(NS(C)(=O)=O)cc1	-0.36	12.6	15.0	-0.9
COC(=O)c1ccc(Cl)c(NC(=O)CN2CCN(C)CC2)c1	0.32	11.8	-6.2	-6.7
O=C(O)c1cc2nc(-c3ccccc3)cc(-c3ccccc3)n2n1	.	.	.	1.8
CCc1cccc(CC)c1NC(=S)NCCc1c(C)[nH]c2ccc(C)cc12	-1.51	32.0	-0.6	0.3
O=C(ONC1=NCCCCC1)c1ccc(Cl)cc1	-2.69	97.9*	-20.2	0.5
N#CCOC(=O)C1CSC2(c3ccc(Br)cc3)CCC(=O)N12 (centres undefined)	.	.	.	0.7
COc1ccc(-n2cc(-c3ccccc3)c3c(N4CC(C)OC(C)C4)ncnc32)cc1 (centres undefined)	.	.	.	-3.2
Cc1ccc(N2CCOCC2)c2c1C(=O)c1ccccc1C2=O	-0.98	62.8*	-5.7	-4.7
CC1(C)Cc2ccccc2C(C(Cc2ccccc2)C(N)=O)=N1 (centres undefined)	.	.	.	1.7
Cn1cccc1C(=O)OCC(=O)N1CC(=O)Nc2ccccc21	.	.	.	10.8*
Cc1cc(C2C(C#N)=C(N)Oc3n[nH]c(C)c32)c(C)s1 (centres undefined)	0.32	-2.2	71.1*	6.5
CN(c1ccccc1)S(=O)(=O)c1ccc(NC(=S)NC(=O)c2ccccc2)cc1	-1.43	-18.2	-13.4	-1.7
SMILES	SDO1 yeast rescue	BB579 growth dn	Yeast life ext	HMGR II inh
N#C/C(=C\c1ccc([N+](=O)[O-])o1)c1nc2ccccc2[nH]1	-2.1	67.4*	20.9	-12.4
Cc1ccc(Cn2c(C(=O)O)cc3sccc32)cc1	-0.71	-33.8	26.3*	5.3
Cc1csc(NC(=O)Cc2coc3cc(C)c(C(C)C)cc23)n1	-2.45	82.7*	-17.6	1.3
CC(C)n1nnnc1SCC(=O)c1ccc2c(c1)OCCO2	-0.13	-33.2	-0.4	-3.3
CCOC(=O)N1CCC2(CC1)C(C#N)=C(N)Oc1n[nH]c(C)c12	1.05	-41.8	-13.0	10.0*
COC(=O)c1sc(S(=O)(=O)Nc2ccc(C)cc2)c(C(=O)OC)c1C	-1.05	-40.8	38.0*	-4.8
Clc1ccc2[nH]c3c(c2c1)CCc1cn[nH]c1-3	-2.39	100.3*	-29.4	-6.4
COC(=O)c1sc(S(=O)(=O)Nc2ccc3cn[nH]c3c2)c(C(=O)OC)c1C	0.26	-34.7	-8.5	-6.5
COC(=O)CSc1nc2[nH]ncc2c(=O)[nH]1	.	.	.	2.9
Cc1ccc(C)c(S(=O)(=O)Nc2cc(SCC(=O)O)c(O)c3ccccc23)c1	0.12	-29.5	7.1	5.5
